In ChEMBL document CHEMBL1149534, “3-Arylamino-2H-1,2,4-benzothiadiazin-5-ol 1,1-dioxides as novel and selective CXCR2 antagonists” (Bioorg Med Chem Lett, 2007):
In brackets after ≈: the same amount, converted by molar mass.

Columns and labels:
[1] = molecular target: T1, C-X-C chemokine receptor type 2 (Homo sapiens, UniProt P25025); assay: Displacement of human recombinant [125I]IL8 from CXCR2 receptor expressed in CHO cells; format: cell-based
T1 sequence (P25025 whole entry): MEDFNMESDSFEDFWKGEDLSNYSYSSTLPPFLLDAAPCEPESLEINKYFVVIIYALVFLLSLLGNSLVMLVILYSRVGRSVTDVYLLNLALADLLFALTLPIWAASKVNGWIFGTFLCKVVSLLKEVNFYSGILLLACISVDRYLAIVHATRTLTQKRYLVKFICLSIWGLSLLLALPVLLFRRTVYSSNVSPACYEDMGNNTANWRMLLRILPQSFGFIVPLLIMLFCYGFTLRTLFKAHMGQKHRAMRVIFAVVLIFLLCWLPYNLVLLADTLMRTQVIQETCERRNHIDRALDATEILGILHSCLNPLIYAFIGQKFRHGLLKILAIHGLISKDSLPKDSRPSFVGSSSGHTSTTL
How it was run: (§1)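 Membranes from CHO cells expressing CXCR1 or CXCR2, with ~0.25 nM human recombinant [125I]-IL-8 as radioligand, run in 96-well format. Values are the mean of three individual experiments.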

[2] = Bioavailability in rat at 3.2 mg/kg, po; format: ADME, organism-based; conditions: in vivo
Cytochrome P450 1A2 = Cytochrome P450 1A2 (Homo sapiens, UniProt P05177); assay: Inhibition of human CYP1A2; format: ADME
Cytochrome P450 2D6 = Cytochrome P450 2D6 (Homo sapiens, UniProt P10635); assay: Inhibition of human CYP2D6; format: ADME
Cytochrome P450 2C9 = Cytochrome P450 2C9 (Homo sapiens, UniProt P11712); assay: Inhibition of human CYP2C9
[3] = Clearance in rat at 1.6 mg/kg, iv and […] mg/kg, po; format: ADME, organism-based; conditions: in vivo
[4] = Half life in rat at 1.6 mg/kg, iv and 3.2 mg/kg, po; format: ADME, organism-based; conditions: in vivo
[5] = Volume of distribution at steady state in rat at 1.6 mg/kg, iv and 3.2 mg/kg, po; format: ADME, organism-based; conditions: in vivo, read-out: Vdss
Cytochrome P450 3A4 = Cytochrome P450 3A4 (Homo sapiens, UniProt P08684); assay: Inhibition of human CYP3A4; format: ADME
[6] = molecular target: Interleukin-8 receptors, CXCR1/CXCR2 (Homo sapiens) (UniProt P25025+P25024); assay: Ratio of IC50 for CXCR2 receptor to IC50 CXCR1 receptor; format: protein assay
How it was run: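 Selectivity ratio from radioligand-binding IC50s at CXCR2 and CXCR1, using CHO-cell membranes expressing each receptor. Binding results are the mean of three individual experiments.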

[7] = Solubility in phosphate buffer at pH 7.4; format: physicochemical
How it was run: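 Aqueous solubility measured in 0.05 M phosphate buffer, pH 7.4, containing 2% DMSO. High-throughput HPLC-based read-out.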

[8] = molecular target: T1, C-X-C chemokine receptor type 2; assay: Antagonist activity at CXCR2 receptor expressed in CHOK1 cells assessed as human IL8-induced calcium mobilization by FLIPR; format: functional, cell-based, CHO-K1
How it was run: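 Cells grown 24 h, loaded with Fluo-4 AM calcium dye, then exposed to compound at […] for 10 min at 37 °C. Ca2+ mobilization read on FLIPR as percent of maximal IL-8 response. IC50 taken as concentration giving 50% inhibition of the maximal IL-8 response.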

[9] = molecular target: T2, C-X-C chemokine receptor type 1 (Homo sapiens, UniProt P25024); assay: Displacement of human recombinant [125I]IL8 from CXCR1 receptor expressed in CHO cells; format: cell-based; how it was run: as §1
T2 sequence (P25024 whole entry): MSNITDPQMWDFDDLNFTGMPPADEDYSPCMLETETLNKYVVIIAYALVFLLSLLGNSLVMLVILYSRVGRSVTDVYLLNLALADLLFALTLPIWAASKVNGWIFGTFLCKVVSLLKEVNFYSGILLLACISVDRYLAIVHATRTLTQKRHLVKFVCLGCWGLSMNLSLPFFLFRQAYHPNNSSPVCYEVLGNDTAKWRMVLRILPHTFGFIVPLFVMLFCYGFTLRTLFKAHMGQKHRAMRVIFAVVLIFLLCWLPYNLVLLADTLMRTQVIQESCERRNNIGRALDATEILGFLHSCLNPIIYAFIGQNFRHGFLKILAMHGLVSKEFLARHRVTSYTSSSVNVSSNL

[10] = molecular target: Mitogen-activated protein kinase 14 (Homo sapiens, UniProt Q16539); assay: Inhibition of P38alpha
Histamine H1 receptor = Histamine H1 receptor (Homo sapiens, UniProt P35367); assay: Inhibition of histamine H1 receptor
[11] = molecular target: T3, Adrenergic receptor alpha-1 (Homo sapiens, UniProt P35348+P25100+P35368); assay: Inhibition of adrenergic alpha-1A receptor; format: protein assay
[12] = molecular target: 5-hydroxytryptamine receptor 7 (Homo sapiens, UniProt P34969); assay: Inhibition of 5HT7 receptor
[13] = molecular target: Plasminogen activator inhibitor 1 (Homo sapiens, UniProt P05121); assay: Inhibition of PAI1
[14] = molecular target: 5-hydroxytryptamine receptor 4 (Homo sapiens, UniProt Q13639); assay: Inhibition of 5HT4A receptor
[15] = molecular target: 5-hydroxytryptamine receptor 1A (Homo sapiens, UniProt P08908); assay: Inhibition of 5HT1A receptor
Adenosine receptor A2a = Adenosine receptor A2a (Homo sapiens, UniProt P29274); assay: Inhibition of adenosine A2a receptor
D(2) dopamine receptor = D(2) dopamine receptor (Homo sapiens, UniProt P14416); assay: Inhibition of dopamine D2 receptor
[16] = molecular target: T3, Adrenergic receptor alpha-1; assay: Inhibition of adrenergic A1 receptor; format: protein assay
[17] = molecular target: Beta-2 adrenergic receptor (Homo sapiens, UniProt P07550); assay: Inhibition of adrenergic beta2 receptor
[18] = molecular target: Beta-1 adrenergic receptor (Homo sapiens, UniProt P08588); assay: Inhibition of adrenergic beta-1 receptor
Histamine H3 receptor = Histamine H3 receptor (Homo sapiens, UniProt Q9Y5N1); assay: Inhibition of histamine H3 receptor
[19] = molecular target: 5-hydroxytryptamine receptor 2C (Homo sapiens, UniProt P28335); assay: Inhibition of 5HT2C receptor
D(3) dopamine receptor = D(3) dopamine receptor (Homo sapiens, UniProt P35462); assay: Inhibition of dopamine D3 receptor
[20] = molecular target: 5-hydroxytryptamine receptor 6 (Homo sapiens, UniProt P50406); assay: Inhibition of 5HT6 receptor
P2Y purinoceptor 1 = P2Y purinoceptor 1 (Homo sapiens, UniProt P47900); assay: Inhibition of P2Y1 receptor
[21] = molecular target: 5-hydroxytryptamine receptor 1D (Homo sapiens, UniProt P28221); assay: Inhibition of 5HT1D receptor
[22] = molecular target: 5-hydroxytryptamine receptor 1B (Homo sapiens, UniProt P28222); assay: Inhibition of 5HT1B receptor
Chain of 5-hydroxytryptamine receptor 1B (P28222 whole entry): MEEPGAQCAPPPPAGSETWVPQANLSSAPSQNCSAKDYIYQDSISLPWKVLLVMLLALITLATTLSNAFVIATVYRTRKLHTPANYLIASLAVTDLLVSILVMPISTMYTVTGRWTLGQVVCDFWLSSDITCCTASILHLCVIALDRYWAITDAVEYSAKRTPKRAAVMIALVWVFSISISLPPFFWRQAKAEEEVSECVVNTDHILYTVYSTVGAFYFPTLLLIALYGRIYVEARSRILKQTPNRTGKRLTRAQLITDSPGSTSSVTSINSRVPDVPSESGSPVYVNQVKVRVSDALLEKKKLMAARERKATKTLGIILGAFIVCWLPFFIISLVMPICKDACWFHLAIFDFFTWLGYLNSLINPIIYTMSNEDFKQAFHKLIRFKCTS

Chain of 5-hydroxytryptamine receptor 4 (Q13639 whole entry): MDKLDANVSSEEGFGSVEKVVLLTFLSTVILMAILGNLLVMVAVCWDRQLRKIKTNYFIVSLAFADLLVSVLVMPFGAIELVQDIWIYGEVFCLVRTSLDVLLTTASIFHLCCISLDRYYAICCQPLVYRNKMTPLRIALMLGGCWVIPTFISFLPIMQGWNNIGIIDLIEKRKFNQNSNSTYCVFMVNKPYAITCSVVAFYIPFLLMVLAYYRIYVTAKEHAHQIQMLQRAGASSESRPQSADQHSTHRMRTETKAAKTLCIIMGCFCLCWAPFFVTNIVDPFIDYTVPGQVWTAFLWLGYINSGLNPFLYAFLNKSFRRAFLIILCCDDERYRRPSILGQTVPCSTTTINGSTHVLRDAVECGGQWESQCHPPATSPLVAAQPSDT
Chain of P2Y purinoceptor 1 (P47900 whole entry): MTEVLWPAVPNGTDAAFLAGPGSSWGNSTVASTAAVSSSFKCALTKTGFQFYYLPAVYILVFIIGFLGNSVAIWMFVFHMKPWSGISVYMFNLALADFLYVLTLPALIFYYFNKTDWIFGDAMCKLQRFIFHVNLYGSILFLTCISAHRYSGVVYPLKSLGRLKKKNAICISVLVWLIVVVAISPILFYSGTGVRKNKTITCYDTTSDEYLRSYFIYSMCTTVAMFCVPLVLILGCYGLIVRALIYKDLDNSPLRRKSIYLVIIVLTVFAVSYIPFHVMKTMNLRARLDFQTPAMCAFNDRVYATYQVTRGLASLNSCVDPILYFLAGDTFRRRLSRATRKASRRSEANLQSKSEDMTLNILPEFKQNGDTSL
Chain of D(3) dopamine receptor (P35462 whole entry): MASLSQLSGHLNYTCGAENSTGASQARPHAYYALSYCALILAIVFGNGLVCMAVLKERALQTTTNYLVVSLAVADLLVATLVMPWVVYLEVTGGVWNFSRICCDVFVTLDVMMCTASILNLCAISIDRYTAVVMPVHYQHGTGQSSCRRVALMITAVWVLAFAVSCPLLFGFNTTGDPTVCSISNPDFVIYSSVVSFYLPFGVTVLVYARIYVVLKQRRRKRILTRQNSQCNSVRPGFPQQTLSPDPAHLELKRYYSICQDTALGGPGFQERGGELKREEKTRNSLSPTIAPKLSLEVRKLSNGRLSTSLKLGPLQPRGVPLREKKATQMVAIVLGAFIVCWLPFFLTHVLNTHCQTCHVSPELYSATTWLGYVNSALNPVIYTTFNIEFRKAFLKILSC
Chain of Adenosine receptor A2a (P29274 whole entry): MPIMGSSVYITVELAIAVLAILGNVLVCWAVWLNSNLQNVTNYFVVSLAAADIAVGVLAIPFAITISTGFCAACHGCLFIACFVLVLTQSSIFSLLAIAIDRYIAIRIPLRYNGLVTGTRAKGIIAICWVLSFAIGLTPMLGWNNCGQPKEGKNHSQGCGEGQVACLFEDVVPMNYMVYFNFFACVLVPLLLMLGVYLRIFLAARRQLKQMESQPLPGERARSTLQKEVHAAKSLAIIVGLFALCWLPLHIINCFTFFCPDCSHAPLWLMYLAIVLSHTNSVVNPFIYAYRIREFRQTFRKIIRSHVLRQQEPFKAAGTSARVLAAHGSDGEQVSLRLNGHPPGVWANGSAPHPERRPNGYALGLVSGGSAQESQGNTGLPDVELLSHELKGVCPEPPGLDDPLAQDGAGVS
Chain of Histamine H1 receptor (P35367 whole entry): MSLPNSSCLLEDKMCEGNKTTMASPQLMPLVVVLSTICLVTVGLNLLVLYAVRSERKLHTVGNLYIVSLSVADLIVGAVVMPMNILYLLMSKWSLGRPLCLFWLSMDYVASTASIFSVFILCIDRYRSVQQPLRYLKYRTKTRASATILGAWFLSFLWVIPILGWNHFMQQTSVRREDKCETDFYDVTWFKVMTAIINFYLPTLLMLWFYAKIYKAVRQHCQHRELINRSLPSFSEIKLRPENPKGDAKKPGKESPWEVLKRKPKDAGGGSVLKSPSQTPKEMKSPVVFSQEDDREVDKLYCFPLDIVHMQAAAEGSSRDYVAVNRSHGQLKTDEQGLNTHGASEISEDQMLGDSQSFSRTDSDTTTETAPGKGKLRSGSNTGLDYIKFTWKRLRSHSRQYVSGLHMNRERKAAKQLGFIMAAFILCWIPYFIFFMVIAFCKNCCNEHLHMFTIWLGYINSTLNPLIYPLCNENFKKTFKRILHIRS
Chain of 5-hydroxytryptamine receptor 1D (P28221 whole entry): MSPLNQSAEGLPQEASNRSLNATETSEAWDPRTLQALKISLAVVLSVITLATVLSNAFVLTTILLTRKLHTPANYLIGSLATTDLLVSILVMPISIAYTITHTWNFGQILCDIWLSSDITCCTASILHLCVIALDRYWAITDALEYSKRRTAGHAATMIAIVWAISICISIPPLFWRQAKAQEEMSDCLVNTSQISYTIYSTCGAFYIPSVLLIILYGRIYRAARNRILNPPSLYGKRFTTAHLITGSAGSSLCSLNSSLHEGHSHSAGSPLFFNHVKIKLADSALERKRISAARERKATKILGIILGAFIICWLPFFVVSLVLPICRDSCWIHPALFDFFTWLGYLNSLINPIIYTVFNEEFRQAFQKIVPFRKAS
Chain of 5-hydroxytryptamine receptor 1A (P08908 whole entry): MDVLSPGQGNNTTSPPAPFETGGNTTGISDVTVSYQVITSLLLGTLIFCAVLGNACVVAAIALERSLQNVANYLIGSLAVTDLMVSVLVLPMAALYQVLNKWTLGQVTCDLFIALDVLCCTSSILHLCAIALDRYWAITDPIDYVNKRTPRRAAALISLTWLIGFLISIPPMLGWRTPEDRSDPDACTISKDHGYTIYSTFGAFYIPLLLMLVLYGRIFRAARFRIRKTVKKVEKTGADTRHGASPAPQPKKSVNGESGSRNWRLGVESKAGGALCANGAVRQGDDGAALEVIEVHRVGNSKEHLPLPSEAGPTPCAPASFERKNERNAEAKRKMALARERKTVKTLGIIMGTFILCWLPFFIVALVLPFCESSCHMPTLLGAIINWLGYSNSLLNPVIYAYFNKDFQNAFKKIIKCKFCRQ
Chain of 5-hydroxytryptamine receptor 6 (P50406 whole entry): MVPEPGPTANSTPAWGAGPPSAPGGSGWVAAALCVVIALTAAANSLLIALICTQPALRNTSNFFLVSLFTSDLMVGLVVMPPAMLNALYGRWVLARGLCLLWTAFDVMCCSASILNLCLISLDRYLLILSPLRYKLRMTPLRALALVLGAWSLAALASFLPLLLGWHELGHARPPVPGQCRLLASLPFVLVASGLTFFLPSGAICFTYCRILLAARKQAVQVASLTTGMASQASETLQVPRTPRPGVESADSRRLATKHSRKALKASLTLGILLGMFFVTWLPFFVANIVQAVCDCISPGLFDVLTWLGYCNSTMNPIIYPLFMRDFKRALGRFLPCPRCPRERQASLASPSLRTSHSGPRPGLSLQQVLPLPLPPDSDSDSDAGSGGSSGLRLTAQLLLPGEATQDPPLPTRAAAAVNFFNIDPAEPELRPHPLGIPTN
Chain of Mitogen-activated protein kinase 14 (Q16539 whole entry): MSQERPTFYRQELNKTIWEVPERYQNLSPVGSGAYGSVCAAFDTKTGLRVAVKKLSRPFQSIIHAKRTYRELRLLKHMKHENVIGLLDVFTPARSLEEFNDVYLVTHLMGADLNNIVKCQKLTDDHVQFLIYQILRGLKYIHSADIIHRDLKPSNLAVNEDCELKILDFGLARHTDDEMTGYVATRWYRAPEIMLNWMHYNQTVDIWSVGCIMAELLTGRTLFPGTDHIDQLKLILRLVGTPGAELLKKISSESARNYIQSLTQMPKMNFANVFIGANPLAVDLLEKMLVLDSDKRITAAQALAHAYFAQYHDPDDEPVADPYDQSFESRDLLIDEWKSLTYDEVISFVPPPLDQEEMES
Chain of Cytochrome P450 1A2 (P05177 whole entry): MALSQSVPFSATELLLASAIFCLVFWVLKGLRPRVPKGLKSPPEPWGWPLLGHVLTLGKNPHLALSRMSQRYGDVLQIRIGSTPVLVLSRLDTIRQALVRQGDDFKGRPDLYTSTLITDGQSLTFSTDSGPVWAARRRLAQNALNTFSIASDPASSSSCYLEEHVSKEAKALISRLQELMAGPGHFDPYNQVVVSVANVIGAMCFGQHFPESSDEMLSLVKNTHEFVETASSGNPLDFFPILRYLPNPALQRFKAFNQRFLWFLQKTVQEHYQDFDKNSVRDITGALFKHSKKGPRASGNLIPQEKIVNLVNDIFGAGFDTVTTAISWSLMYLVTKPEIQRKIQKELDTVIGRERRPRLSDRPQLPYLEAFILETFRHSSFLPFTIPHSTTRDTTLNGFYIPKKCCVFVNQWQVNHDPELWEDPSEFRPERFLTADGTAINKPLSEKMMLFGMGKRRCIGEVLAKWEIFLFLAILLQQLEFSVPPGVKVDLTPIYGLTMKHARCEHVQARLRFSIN

O=S1(=O)NC(Nc2ccccc2Br)=Nc2c(O)cc(F)cc21
IC50 [1]: 0.36 µM

O=S1(=O)N=C(Nc2ccccc2Cl)Nc2c(O)cccc21
IC50 [1]: 5.2 µM

CC[C@@H](C)NC1=Nc2c(O)cc(Cl)cc2S(=O)(=O)N1
IC50 [1]: 15 µM

CC(=O)c1ccccc1NC1=Nc2c(O)cc(Cl)cc2S(=O)(=O)N1
IC50 [1]: 4.5 µM

O=S1(=O)N=C(Nc2cccc(Br)c2)Nc2c(O)cc(Cl)cc21
IC50 [1]: 6.1 µM

O=[N+]([O-])c1cc(O)c2c(c1)S(=O)(=O)N=C(Nc1ccccc1Cl)N2
bioavailability [2]: 5%
IC50 [1]: 0.081 µM
IC50 (Cytochrome P450 1A2): > 25 µM
IC50 (Cytochrome P450 2D6): > 25 µM
IC50 (Cytochrome P450 2C9): 0.6 µM
clearance [3]: 23 mL/min/kg
half-life [4]: 2 h
Vd [5]: 0.53 L/kg
IC50 (Cytochrome P450 3A4): > 25 µM
Ratio IC50 [6]: < 100
solubility [7]: 188 µM (≈ 69.3 µg/mL)
IC50 [8]: 1.1 µM
IC50 [9]: 12 µM

O=S1(=O)NC(Nc2ccccc2C(F)(F)F)=Nc2c(O)cc(Cl)cc21
IC50 [1]: 0.83 µM

O=S1(=O)NC(NCc2ccccc2Cl)=Nc2c(O)cc(Cl)cc21
IC50 [1]: > 30 µM

O=S1(=O)N=C(Nc2ccccc2Cl)Nc2c(O)cc(Cl)cc21
IC50 [1]: 0.092 µM
Ratio IC50 [6]: < 100
solubility [7]: 68 µM (≈ 24.4 µg/mL)
IC50 [8]: 0.52 µM
IC50 [9]: 24 µM

O=S1(=O)NC(NCc2ccccc2)=Nc2c(O)cc(Cl)cc21
IC50 [1]: 8 µM

O=S1(=O)N=C(Nc2ccccc2Oc2ccccc2)Nc2c(O)cc(Cl)cc21
IC50 [1]: 0.054 µM
Ratio IC50 [6]: < 100
solubility [7]: < 1 µM
IC50 [8]: 0.32 µM
IC50 [9]: 20 µM

O=S1(=O)N=C(Nc2ccccc2Br)Nc2c(O)cc(Cl)cc21
Ratio IC50 [6]: < 100

O=S1(=O)NC(Nc2ccccc2OC(F)(F)F)=Nc2c(O)cc(Cl)cc21
IC50 [1]: 0.93 µM

O=S1(=O)N=C(Nc2ccccc2Br)Nc2c(O)ccc(Cl)c21
IC50 [1]: 0.48 µM

O=S1(=O)NC(Nc2ccccc2Br)=Nc2c(O)cc(Cl)cc21
IC50 [1]: 0.064 µM
solubility [7]: 31 µM (≈ 12.5 µg/mL)
IC50 [8]: 0.4 µM
IC50 [9]: 13 µM

O=S1(=O)N=C(Nc2ccc(F)cc2Br)Nc2c(O)cc(Cl)cc21
IC50 [1]: 0.12 µM

O=S1(=O)N=C(Nc2cc(F)ccc2Br)Nc2c(O)cc(Cl)cc21
IC50 [1]: 3.9 µM

COc1ccccc1NC1=Nc2c(O)cc(Cl)cc2S(=O)(=O)N1
IC50 [1]: 0.25 µM

O=S1(=O)N=C(Nc2ccccc2)Nc2c(O)cc(Cl)cc21
IC50 [1]: 2.4 µM

O=[N+]([O-])c1cc(O)c2c(c1)S(=O)(=O)N=C(Nc1ccccc1Oc1ccccc1)N2
IC50 [10]: 25 µM
IC50 (Histamine H1 receptor): > 10 µM
IC50 [1]: 0.054 µM
IC50 [11]: 1 µM
IC50 [12]: 25 µM
IC50 [13]: 7.9 µM
IC50 [14]: > 25 µM
IC50 [15]: > 3.2 µM
IC50 (Adenosine receptor A2a): 25 µM
IC50 (D(2) dopamine receptor): > 3.2 µM
IC50 [16]: > 25 µM
IC50 [17]: > 25 µM
IC50 [18]: > 25 µM
Ratio IC50 [6]: < 100
solubility [7]: 2 µM (≈ 0.853 µg/mL)
IC50 [8]: 0.49 µM
IC50 (Histamine H3 receptor): > 3.2 µM
IC50 [19]: > 10 µM
IC50 (D(3) dopamine receptor): > 3.2 µM
IC50 [20]: > 7.9 µM
IC50 (P2Y purinoceptor 1): > 25 µM
IC50 [21]: > 3.2 µM
IC50 [9]: 7.6 µM
IC50 [22]: > 3.2 µM

O=S1(=O)N=C(Nc2ccccc2N2CCOCC2)Nc2c(O)cc(Cl)cc21
IC50 [1]: > 30 µM

O=S1(=O)N=C(Nc2ccccc2F)Nc2c(O)cc(Cl)cc21
IC50 [1]: 0.74 µM

O=S1(=O)N=C(Nc2ccccc2Br)Nc2c(O)ccc(F)c21
IC50 [1]: 3 µM

O=S1(=O)N=C(Nc2cccc(F)c2Cl)Nc2c(O)cc(Cl)cc21
Ratio IC50 [6]: < 100

O=S1(=O)N=C(NC2CCCC2)Nc2c(O)cc(Cl)cc21
IC50 [1]: 20 µM

O=[N+]([O-])c1cc(O)c2c(c1)S(=O)(=O)N=C(Nc1ccccc1Br)N2
IC50 [1]: 0.026 µM
Ratio IC50 [6]: < 100
solubility [7]: 233 µM (≈ 96.3 µg/mL)
IC50 [8]: 0.6 µM
IC50 [9]: 3.2 µM

Cc1cc(O)c2c(c1)S(=O)(=O)N=C(Nc1ccccc1Br)N2
IC50 [1]: 0.28 µM

O=S1(=O)N=C(Nc2ccccc2Br)Nc2c(O)cc(Br)cc21
IC50 [1]: 0.07 µM

O=S1(=O)NC(Nc2ccc(Br)cc2)=Nc2c(O)cc(Cl)cc21
IC50 [1]: 5.1 µM

O=S1(=O)NC(Nc2c(F)cccc2Br)=Nc2c(O)cc(Cl)cc21
IC50 [1]: 1.6 µM

O=S1(=O)NC(Nc2ccccc2-c2ccccc2)=Nc2c(O)cc(Cl)cc21
IC50 [1]: 0.23 µM

Cc1ccccc1NC1=NS(=O)(=O)c2cc(Cl)cc(O)c2N1
IC50 [1]: 0.39 µM

O=C(O)c1ccccc1NC1=Nc2c(O)cc(Cl)cc2S(=O)(=O)N1
IC50 [1]: > 30 µM

O=S1(=O)NC(Nc2cccc(F)c2Cl)=Nc2c(O)cc(Cl)cc21
IC50 [1]: 0.064 µM
solubility [7]: 160 µM (≈ 60.2 µg/mL)
IC50 [8]: 0.46 µM
IC50 [9]: 13 µM
